Test system: MS2 coat protein
Assay: apparent Kd, MS2 coat protein; higher = weaker binding; RNA-MaP array; FMN 200 µM where present
Summary of the method: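 Apparent Kd: the median of filtered binding-curve fits from single clusters. Designs were transcribed on Illumina sequencing-chip clusters by stalled E. coli RNA polymerase and titrated with SNAP-549-labelled MS2 coat protein from 0.7 or 1.5 nM, doubling to 3 µM, in 100 mM Tris-HCl pH 7.5, 80 mM KCl, 4 mM MgCl2, BSA, DTT, yeast tRNA and Tween-20. Each series ran without and then with constant ligand, and green signal was normalised to red-channel RNA signal and control-cluster median Fmax.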

[1] = designed as: ON switch for flavin mononucleotide, no ligand
[2] = ligand present: flavin mononucleotide, designed as: ON switch for flavin mononucleotide
[3] = designed as: OFF switch for flavin mononucleotide, no ligand
[4] = ligand present: flavin mononucleotide, designed as: OFF switch for flavin mononucleotide

| Sequence | apparent Kd [1] [nM] | apparent Kd [2] [nM] | apparent Kd [3] [nM] | apparent Kd [4] [nM] |
| --- | --- | --- | --- | --- |
| GUGUUACAUGAGGAUCACCCAUGUUGUUUUAGAUAAGGAUAUAUGGUAACGAGAGAAAUAAUAGAAGGUAUUAGGC | 33.4 | 23.1 | – | – |
| AUCAGCUCGUCAGGAUAUACGUCACUGCGUCAGCAGUGUGGUAAGAUCACAUGAGGAUCACCCAUGUAGAAGGGACCAGCUGAU | – | – | 13.4 | 229 |
| CGUAGGAUCCAGAAGGCAUGUACAUGAGGAUCACCCAUGUCAAUAGACAUGAGGAUAUGGAUCCUACGAAAAGUGCGAAAGCAC | 10.5 | 4.49 | – | – |
| UCCCUUAGUGUAAGGAUAUCGUUCCAUUGACGGAGCGAGAAGGUACAUGAGGAUCACCCAUGUGUCAAUGCCGG | – | – | 20 | 54.4 |
| GGAGAUACAUGAGGAUCACCCAUGUAGGAUAUCGGGCAUAUAUAUGGCGAAAGCCAUAUAUAUGCCGAGAAGGGCGUACACACC | – | – | 8.12 | 7.62 |
| CGCUCAGAGAACGAUACGAAUAGACAUGAGGAUCACCCAUGUAGAAGGACAACGGAAUAAACGUUGUAGGAUAUACAUUUAGCG | – | – | 24.6 | 52.6 |
| CCGAUAAGGAGAGGAUAUGGACAUGAGGAUCACCCAUGUACAUGGGAAUAUAUACUGAAUUUUUACUAGAAGGCUUACAUAAAU | – | – | 15.6 | 12.6 |
| GCUAAACAUGAGGAUCACCCAUGUACCGAUCACUAAGGAUAUGGGCGAAUAACGGCUCGGCCAGAAGGUAGAGAUG | 66.9 | 81.8 | – | – |
| CCUCAUAUUUAGGAUAUGAUGGGUUAUUAUUCGUUAGAAGGAGGUACAUGAGGAUCACCCAUGUCCCGUUUGGG | – | – | 34.2 | 32.9 |
| CGAAGUCCGUAGAAGGGUGACAUGAGGAUCACCCAUGUGCGAGCCGAGGGAGUCAGCGGCUCGCCACAGGAUAUACGGAGCACG | 33.5 | 21.7 | – | – |
| GUCAGCUCGUGAGGAUAUACAACACUGCUUCGGCAGUGUACUAAGAUCACAUGAGGAUCACCCAUGUAGAAGGCACGAGCUGAU | – | – | 14.6 | 246 |
| UGUCGGAGCAGAGGAUAUUACAUGAGGAUCACCCAUGUAUCAACCAAUAGCUGGAAACAGCAAUGUAAGAAGGCUGCUCCGACA | – | – | 7.54 | 19.8 |
| GAUUCGGGAGGAUAUACAUGAGGAUCACCCAUGUGUUUUUUGUGUGUUUUGUUAUCGUGUAGAAGGUUUGGGUC | – | – | 117 | 172 |
| AAGCUGGUAGGAUAUACUAGGGCAACUAAUGCGCCGAUAGGACAUGAGGAUCACCCAUGUAGAAGGGCCAGAAA | – | – | 80.1 | 93.1 |
| AUCAUUCGUGUAGGAUAUGCGUGACGAAGUCAUGCAGAAGGACAUGAGGAUCACCCAUGUCUUUCUCGAGCUGUAGCUCGAGGA | – | – | 23.9 | 156 |
| AUGAAAGUAACACAGGAUAUCCAGGAUACAACAUGAGGAUCACCCAUGUACAUACGAACGUAUAAGGAGAAGGGUGGAUGAUCUUC | 215 | 264 | – | – |
| UCUGCUCGAGGAUAUACAUGAGGAUCACCCAUGUAUCCCUGUAGCAUGGCCUCAGGAUGUAGAAGGCGACGCUA | – | – | 14.9 | 16.8 |
| UUGGACGUCGUAGGAUAUGUAGGAUAUUCCUACAUGAGGAUCACCCAUGUUGACAUGGAAGAAGGACAGAAGGACGGUGUCCAU | 241 | 4.54 | – | – |
| AGUACUCAAAGAGUACGCGUAAGCACAUGAGGAUCACCCAUGUAGGAUAUGCUACUCAAAGAGUAGUAGAAGGACAUAUACCUC | – | – | 5.2 | 6.34 |
| UUAAAUCAUGUAGGAUAUGCAUGGCGAAGCUACGCAGAAGGACAUGAGGAUCACCCAUGUUCUGGCUACCGAGUACGGUGGCAA | – | – | 20.5 | 81.2 |
| UUAAUUAUACAAGGAUAUCUAUUGUUAUGUCGACUUACAUGAGGAUCACCCAUGUUAAUAUAUGAAGAGAAGGUGUAUUUUCAG | 157 | 90 | – | – |
| AGCAUGUAAGGAUAUGUAACGCGGCGUUCAUUCGUCGUCCCACAGAAGGUACAUGAGGAUCACCCAUGUGCUCC | – | – | 42 | 77.7 |
| ACAUGAGGAUCACCCAUGUGACCACAAUGGCUGAUGUAACAACAGGAUAUUCGUGAAUAUCUAACGAAGAAGGGUUAUGACUGG | – | – | 71.4 | 65.2 |
| AUGGUACAUGAGGAUCACCCAUGUUAGGAUAUCGCGUGACCUAAAACUAAGAGACACACGAGAAGGGACGACAU | – | – | 89.6 | 78.1 |
| GUCGGAAACGACAAAAGUAGCAUACGAGAAGGUUGAUCCAAGACAUGAGGAUCACCCAUGUAGUUAGAGGAUAUUGGAUGCUAC | 163 | 116 | – | – |
| AUGGUUGUCGUAGGAUAUGUAGGAUAUUCCUACAUGAGGAUCACCCAUGUUCGCAUGGAAGAAGGACAGAAGGACGAUAACCAC | 1310 | 8.46 | – | – |
| UGUGUCUGUAGAGGAUAUCCGAGCGUUCGGCGAGGAGAAGGCUGCAACACAUGAGGAUCACCCAUGUAGGUUGUGUCUCCCUAC | – | – | 10.9 | 32.2 |
| UGUCCAUAGCAGAAGGACAUGAAUAAACAUGAAAACAUGAGGAUCACCCAUGUAGGAUAUGCUAUGGACUAAGAGCGAAAGCUC | – | – | 7.06 | 48.1 |

| Sequence | apparent Kd [1] [nM] | apparent Kd [2] [nM] | apparent Kd [3] [nM] | apparent Kd [4] [nM] |
| --- | --- | --- | --- | --- |
| ACAGUAAACGAAGGAUAUGGUUACAUGAGGAUCACCCAUGUAAUGGUUGUGAUAUUGAUUAAGUUCCAGAAGGUCGUAUACUUA | – | – | 190 | 272 |
| UAACAUGUCCGAGGAUAUCUGGAAACAUUUUCAAGAGAAGGCGGACAUGAGGAUCACCCAUGUCUCUCCUCAUCAACUACAAAU | – | – | 8.61 | 57.5 |
| CCGAUUAGCACAGGAUAUGGGAAUUCGUAGUUUCCAGAAGGGUGAGCCAAUACAUGAGGAUCACCCAUGUGCGGUAGGUCGAGA | 51.1 | 60.7 | – | – |
| CAGUACUGAGGAUAUACAUGAGGAUCACCCAUGUGUUCCAGCUAGGAAACUAGGAAAAGUAGAAGGCAGUACUG | – | – | 22.1 | 261 |
| UUAAAUCGAAACAUGAGGAUCACCCAUGUGUUGUAAUUAACAUAGGAUAUGUAAAUACUUUUUUAAUAGAAGGAUGAUAAUACU | 17 | 12.9 | – | – |
| UUUAAACAGUCAGGAUAUGUAACGCACAACGGCGCAGAAGGGACAUGAGGAUCACCCAUGUUAUGGUUCUGGUACUAUGACGUU | – | – | 18.4 | 22.9 |
| GGAACAACAUGAGGAUAUCGAUGAGUAUAGAGUCGAGAAGGCAUGUCAUAAGACAUGAGGAUCACCCAUGUAGUUACAAUACCA | 1010 | 69.2 | – | – |
| AUGGGACAUGAGGAUCACCCAUGUCAGGAUAUUUAGUCGCUGCGGAAAUGUGUUGGUUGGAGAAGGGACAUCAU | – | – | 38.3 | 35.1 |
| GCAUUUUAUGCAGGAUAUUGACUUUGGAUUAAACAAGAAGGGCAUAACAUGAGGAUCACCCAUGUUAUAUAGGUAUAUAUGUUC | – | – | 7.45 | 9.62 |
| UGGUUAUAUGAAGGAUAUACUUAACAUGAGGAUCACCCAUGUGGUGUUGUGAGUGAGUGAGUUUAGUAGAAGGUCAAUUCUUUU | – | – | 176 | 197 |
| UAUAUUAACAAGAAGGCUAACAUGAGGAUCACCCAUGUUGUACAUGGAUAUAGAGGAUAUUGCUAAUAAUUAUUUAUCAUAAUU | – | – | 20.4 | 18.3 |
| AAAAAACAUGAGGAUCACCCAUGUAAAAAAAUGGGAGGAUAUCUGAAUUAAUUAAAUUAAGGAGAAGGCCUAAAAA | 239 | 31.9 | – | – |
| CUACGUGUCGAGAAGGGCUCACGUAACGGAACAGCAGGAUAUCGACAUGAGGAUCACCCAUGUCGGAACGAACGGAUCUUUAAU | – | – | 7.24 | 8.18 |
| GUUUCGUGAGGAUAUGUGGCUUCGAUCGUGCGAUCGAGGCUACAGAAGGCACAUGAGGAUCACCCAUGUUCCUC | – | – | 45.2 | 612 |
| GACAUGGUCCAGAAGGGCUAUCUAUUUAAGUACGAUUUAGAACAGCAUAGCAGGAUAUGGCUAACAUGAGGAUCACCCAUGUUC | 20.5 | 9.26 | – | – |
| GGGUACAUCGGAGGAUAUCAUGUAAAUACAUGAGGAUCACCCAUGUCGAUGGAGACAUCGGAGAUUGAGAAGGCCGAUAUACCG | 139 | 9.34 | – | – |
| GCCAUCGUAUGAGGAUAUGACACCGAAACGGUGUCAGAAGGCAUGUCGAUAGACAUGAGGAUCACCCAUGUAUUAACGAUGGCA | 740 | 94.2 | – | – |
| CCUCUUGGGCAAGGAUAUCCUGCGCGGUUCCGGUUCGUGUCUGUCACAUGAGGAUCACCCAUGUGGGAGAAGGUGCCUGCGGUC | – | – | 17.9 | 24.2 |
| UUUUAGUCAGGAUAUACAUGAGGAUCACCCAUGUAAAAUUUUAAUUUAAUUUUAAGGUGUAGAAGGGACAUUAA | – | – | 27.6 | 29.4 |
| AGUGUCGGCACAGGAUAUGAGAUGCCGGCAGACAUGAGGAUCACCCAUGUAAGCGACCCAGGCAGUCAGAAGGGUGAUCGACAA | 156 | 44.4 | – | – |
| GUUUGAUUGUAGAAGGUACUUAAUACUCAUGUUACAUGAGGAUCACCCAUGUUUCUACAUUAUUGUAAGGAUAUACAUAACUCA | 259 | 48.6 | – | – |
| UCCUGAUUGAGAGGUAGGAGUGGUAGAAGGCGACCGGUGCCAGAUGACAUGAGGAUCACCCAUGUCGAGGAUAUACCACUGAAU | – | – | 7.38 | 12.4 |
| GGAUGACAAAGUCAUCCUAUUCGAACAUGAGGAUCACCCAUGUAGGAUAUGCUACUCAAAGAGUAGCAGAAGGACAUGUGCCUU | – | – | 32.6 | 178 |
| ACUGGUCGAGGAUAUGCAAUCGUGCUUCGGCACGUAAGGUCACAUGAGGAUCACCCAUGUAGAAGGCGACCAGU | – | – | 17.2 | 36.4 |
| CCUAUACAUGAGGAUCACCCAUGUCAGGAUAUAGAAAGCUACGGAAUAGGACGUAGCACUAGAAGGGACUGGCU | – | – | 29.2 | 43.4 |
| GUAGAGUCAGGAUAUACAAGAUCGAAAGAUCGAAGAUCCAUACAUGAGGAUCACCCAUGUAGAAGGGACUCUAC | – | – | 17.1 | 35.8 |
| UCUACAUAAAUUCAUCAAUACAGAAAGGAUAUGAGAUACAUGAGGAUCACCCAUGUGCAUGGGAAUUAGAAGGUUCAAUUAGCU | – | – | 94.2 | 58.6 |

— the EternaBench riboswitch data
